Screening data: PubChem, several laboratories
FGF22 binding-1: binders of recombinant human FGF22 by thermal shift; Q9HCT0; SYPRO orange fluorescence; percent of sucrose octasulfate shift, DMSO zero; activity (Tm shift, normalised), % at 9.99 µM; 340,000 compounds, 1.5% hits; AID 651658;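 active = mean Tm shift, scaled 0 neutral to 100 positive control, at about 1.3% or above, every replicate too, limit read from the data; inconclusive = no clear call, values can overlap the other calls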
Target sequence (Q9HCT0 whole entry, looked up): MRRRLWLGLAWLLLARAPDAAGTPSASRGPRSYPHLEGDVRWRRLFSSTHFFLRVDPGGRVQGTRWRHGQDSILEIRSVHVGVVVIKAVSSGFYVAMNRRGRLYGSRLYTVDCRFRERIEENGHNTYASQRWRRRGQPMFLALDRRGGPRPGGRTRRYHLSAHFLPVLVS
ASAP1 inh: inhibitors of human ASAP1 ArfGAP activity. Q9ULH1. ASAP1-stimulated ARF1 GTP hydrolysis, GDP FP detection. inhibition, % at 16.5 µM. 360,000 compounds, 0.19% hits; in the data active = inhibition above about 25%;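 note: 0% = vehicle with enzyme and substrate and 100% = no enzyme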
Target sequence (Q9ULH1 325-724 limits assumed): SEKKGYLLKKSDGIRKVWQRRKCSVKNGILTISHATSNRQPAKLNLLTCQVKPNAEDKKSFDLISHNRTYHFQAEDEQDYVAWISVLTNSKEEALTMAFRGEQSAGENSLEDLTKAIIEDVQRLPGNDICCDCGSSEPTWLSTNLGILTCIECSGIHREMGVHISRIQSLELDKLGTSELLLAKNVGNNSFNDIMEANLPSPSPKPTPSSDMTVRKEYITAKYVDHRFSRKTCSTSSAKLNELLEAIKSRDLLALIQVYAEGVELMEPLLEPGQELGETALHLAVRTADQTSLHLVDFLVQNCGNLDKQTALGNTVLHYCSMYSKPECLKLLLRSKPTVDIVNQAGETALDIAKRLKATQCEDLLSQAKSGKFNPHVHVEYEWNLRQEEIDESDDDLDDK
Efflux pump inh: antifungal efflux pump inhibition, Nile Red retention; inhibition, % at 10 µM; S. cerevisiae Candida pump triplex; 330,000 compounds, 0.44% hits;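 active = plate passing quality check with inhibition over a set limit, or well fluorescence over plate mean plus 4 SD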;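 note: Nile Red retained in pooled yeast measured as flow cytometry median fluorescence; 0% = buffer negative control and 100% = Enniatin B positive control; higher means more Nile Red kept so more efflux inhibition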
Rtt109 Vps75: inhibitors of Candida albicans Rtt109/Vps75 histone acetyltransferase. Q5AAJ8. purified Rtt109/Vps75, ThioGlo CoA-SH fluorescence, 4 h. inhibition, % at 34.9 µM. 330,000 compounds, 0.16% hits. AID 540336;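 active = inhibition of at least 50% in every replicate; inconclusive = best replicate reaches 50% inhibition but some replicates fall short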
ARFGAP1 inhibitor: rat ARFGAP1 inhibition | Arfgap1-stimulated ARF1 GTP hydrolysis, GDP FP detection | inhibition, % at 16.5 µM | 360,000 compounds, 0.26% hits;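 active = inhibition above a per-plate limit, mean inhibition of low control wells plus 3 SD, cut at about 25% in these data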;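 note: 0% = DMSO wells with enzyme and 100% = wells lacking Arfgap1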
Target sequence (Q62848 1-136 limits assumed): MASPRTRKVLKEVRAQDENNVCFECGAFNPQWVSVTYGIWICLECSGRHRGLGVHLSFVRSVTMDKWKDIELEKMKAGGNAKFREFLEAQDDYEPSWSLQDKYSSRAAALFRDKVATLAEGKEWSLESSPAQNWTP
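Assay system: Rat Arfgap1 GAP domain (His6, aa 1-136), purified enzyme | Buffer or medium: HEPES 25 mM pH 7.5, NaCl 150 mM, MgCl2, DTT | Schedule: GTP hydrolysis reaction 2 h at 25 °C | Signal: FP of antibody-bound GDP Alexa 633 tracer, ex 620/em 688 nm | Measure: Percent inhibition of Arfgap1-stimulated GTP hydrolysis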
FGF22 binding-2: FGF22 (human) binding in thermal shift; shares compounds with FGF22 binding-1; thermal shift activity, °C (ΔTm) at 38 µM; recombinant FGF22 thermal shift, SYPRO orange fluorescence; 1,000 compounds, 2% hits;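 active = fitted rise in melting shift crosses a set limit at or below the top valid dose tested; inconclusive = flat fit at mid-level activity, or a poor quality fit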
SYPRO no-protein: counter-screen for FGF22 binders: compound-only thermal shift, no protein. shares compounds with FGF22 binding-1. compound-only SYPRO orange thermal shift counter-screen. AC50, µM (titrated, usually from 38 µM). 1,000 compounds, 2% hits. AID 743019;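 active = rising signal whose fitted curve reaches the 0.54 level within the top valid dose, showing a melting point, actives reach about 13 µM in these data; inactive = the rest, including activity in the opposite direction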; note: value is where the raw curve crosses a fixed level and not half-maximal
An asterisk follows results filed as active; i = inactive; ? = inconclusive; / = not tested or not shown; ! = not active in a repeat; [ ] = another dose, or the depositor's remark. Most compounds without a hit are left out; they make up all but 1.9% or so of the library.

SMILES | FGF22 binding-1 | ASAP1 inh | Efflux pump inh | Rtt109 Vps75 | ARFGAP1 inhibitor | FGF22 binding-2 | SYPRO no-protein
O=C(CN1CCCC1)NCC(=O)Nc1ccc(F)cc1 | 0 | -11 | 0 | 13 | 13 | / | /
O/N=C/c1cccc[n+]1CCCCCC[n+]1ccccc1/C=N/O | 0 | -12 | 0 | -9 | 4 | / | /
O=C(NNC(=O)c1ccccc1F)c1ccc(NS(=O)(=O)c2ccc(F)cc2)cc1 | 1.8* | 1 | / | -6 | 5 | 0.07 | i
O=C(NC1CCCCC1)C(c1cccc2ccccc12)n1c(=O)c(-c2cc3ccccc3[nH]2)nc2ccccc21 (stereo unspecified) | 0 | 24 | / | / | 16 | / | /
Oc1ccc(-c2nc3ccccc3s2)c(O)c1 | 1.3* | 1 | 0 | -21 | 0 | 0.22 | i
Cc1ccc(NC(=O)N2CCC(NC(=O)C(C)(C)C)CC2)cc1 | / | 7 | 0 | 5 | 10 | / | /
Cc1nn(CCOc2cccc(Cl)c2)c(C)c1[N+](=O)[O-] | 0 | 1 | 0 | 36 | 14 | / | /
COc1cccc(NC(=O)N2C[C@H](O)COC[C@@H]3O[C@@H](CC(=O)NC4CCC4)CC[C@H]32)c1 | 1.4* | / | / | / | / | -0.12 | i
CCOc1cc(C=NNC(=O)c2cccc(S(=O)(=O)N3CCCC3)c2)ccc1O | 2.4* | 7 | 0 | -5 | 0 | 0.52 | i
COCC(=O)N1CC2(C1)[C@H](c1ccc(-c3cccc(C)c3)cc1)[C@H](CO)N2C(=O)C1CC1 | 1.5* | / | / | / | / | 0.062[42 µM] | i
Cc1ccc(C(C[N+](=O)[O-])c2c(N)n(C)c(=O)n(C)c2=O)cc1 (stereo unspecified) | 0 | -3 | 0 | / | -1 | / | /
Oc1ccc(-c2nnc(Nc3cccc(O)c3)c3ccccc23)cc1 | 1.9* | -6 | 0 | -1 | 12 | -0.14 | i
COc1ccc2cc(CCNC(=O)c3cc4ccccc4o3)c(=O)[nH]c2c1 | 1.8* | -3 | 0 | -3 | 7 | -0.059 | i
C/C(=N\NC(=O)c1nnn(-c2nonc2N)c1CSc1ccccc1)c1cccnc1 | 0 | 6 | 0 | 8 | 7 | / | /
COC(=O)c1ccc(NC(=O)Nc2ccc(F)cc2)cc1 | / | 3 | 0 | 3 | 17 | / | /
CCc1ccc(C(=O)NCc2cnn(C)c2)s1 | 3.2* | 3 | 0 | -1 | -6 | 0.2 | i
CCOc1ccc(C2OC(=O)Cc3cc(OC)c(OC)cc32)cc1 (stereo unspecified) | 14* | -2 | 0 | 11 | -4 | 0.097 | i
Cc1ccc(CN2[C@@H](CC(C)C)COCCS2(=O)=O)cc1 | 0 | 6 | 0 | 10 | 1 | / | /
CCCN(C)C[C@H]1Oc2cc(C#C[C@H](C)O)ccc2S(=O)(=O)N([C@H](C)CO)C[C@H]1C | 0 | / | / | / | / | / | /
O=C(NCC(=O)N(CC1CCCO1)C(C(=O)NC1CCCCC1)c1cccnc1)c1cccs1 (stereo unspecified) | 18* | -6 | 0 | -3 | -1 | 0.14 | i
C(=C\c1ccccc1)/CN1CCN(C(c2cccs2)c2nnnn2C2CCCC2)CC1 (stereo unspecified) | 0 | 4 | / | / | 1 | / | /
Cc1cccc(Nc2nnc(SC(C)C(=O)NC3CC3)s2)c1 (stereo unspecified) | 0 | -10 | 0 | 2 | -15 | / | /
COc1ccc(CNC(=O)C(OC(=O)c2cccs2)C(C)C)cc1 (stereo unspecified) | 0 | -17 | 0 | -1 | -5 | / | /
O=S(=O)(/N=C(/Nc1nccs1)c1ccc(F)cc1)c1ccccc1 | 38* | 0 | 0 | 2 | -7 | -0.062 | i
COc1ccc(OC)c(/C=C/C(=O)OCC(=O)Nc2cccc(Oc3ccccc3)c2)c1 | 0 | -6 | 0 | -1 | -2 | / | /
SMILES | FGF22 binding-1 | ASAP1 inh | Efflux pump inh | Rtt109 Vps75 | ARFGAP1 inhibitor | FGF22 binding-2 | SYPRO no-protein
COc1ccc(NC(=O)N(C)C[C@@H]2Oc3ccc(NS(=O)(=O)c4ccc(OC)cc4)cc3CC(=O)N([C@H](C)CO)C[C@@H]2C)cc1 | 7.6* | / | / | / | / | -0.035 | i
FC(F)(F)c1nc2ccccc2n1CCNc1nc(CN2CCCCC2)cs1 | 0 | -7 | 0 | -5 | -2 | / | /
O=C(CN(Cc1ccccc1)S(=O)(=O)c1ccccc1)N/N=C/c1ccc([N+](=O)[O-])cc1 | / | 6 | 0 | 3 | 6 | / | /
O=C(CCC(=O)N(c1cccc(F)c1)C(C(=O)NC1CCCC1)c1ccncc1)Nc1cccnc1 (stereo unspecified) | / | -16 | 0 | -5 | 1 | / | /
O=C(Nc1ccc(F)c(Cl)c1)C1CCCN(C2=NS(=O)(=O)c3ccccc32)C1 (stereo unspecified) | 31* | -2 | 0 | 8 | 13 | 0.25 | i
COc1ccc(CCNS(=O)(=O)CCNC(=O)c2ccc3c(c2)OCO3)cc1 | 11* | -2 | 0 | 1 | 3 | 0.08 | i
CC(C)CCNC(=O)c1onc(CSc2ccncc2)c1C(=O)NCCC(C)C | 18* | -8 | 0 | -1 | 7 | 0.095 | 8.3µM*
O=C(Nc1cccc2ccccc12)c1cccc([N+](=O)[O-])c1 | 1.7* | -4 | 0 | 4 | -6 | 0.084 | i
O=C(Nc1cccc(F)c1)N1C[C@@H]2[C@H](c3ccccc31)[C@H](CO)N2C(=O)c1cccnc1 | 1.4* | / | / | / | / | 0.2[42 µM] | i
COc1ccc(NC(=O)N(C)C[C@@H]2Oc3c(NC(=O)C4CCCCC4)cccc3C(=O)N([C@@H](C)CO)C[C@H]2C)cc1 | 0 | / | / | / | / | / | /
O=C(O)c1cc2cccc(S(=O)(=O)N3CCCCC3)c2cc1O | 1.7* | -11 | 0 | -91 | 0 | 0.087 | i
COC(=O)C1=C(C)N(c2ccc(Cl)cc2)/C(=C/c2ccc(O)cc2)C1=O | 43 | 1 | 0 | 0 | -4 | / | /
CCCN(CCC)CCCNC(=O)C1c2cc(OC)c(OC)cc2C(=O)N(C)C1c1cccs1 (stereo unspecified) | / | 7 | 0 | 7 | -18 | / | /
CCCSc1ncnc2[nH]ncc12 | 46* | -4 | / | -5 | -1 | 0.1 | i
CC(C)(C)c1ccc(C(=O)OC/C(O)=C(\C#N)c2nc3ccccc3s2)cc1 | 0 | -12 | 0 | 6 | -2 | / | /
COc1cc(NC(=O)c2csc(N)n2)cc(C(=O)Nc2cccc(C(F)(F)F)c2)c1 | 1.6*! | 21 | 0 | 0 | 1 | -0.085 | 11µM*
O=C(c1ccc(Cl)c(Cl)c1)N(Cc1ccco1)c1ccc(O)cc1 | / | -7 | 0 | -18 | 8 | / | /
CC(=O)c1ccc(NC(=O)c2noc(C(C)C)c2[N+](=O)[O-])cc1 | 1.7* | 0 | 0 | -5 | -2 | 0.13 | i
O=C(CCc1c[nH]c2ccccc12)Nc1ccc(Nc2cccnc2)cc1 | 2.0* | 6 | / | / | 2 | -0.069 | i
Cc1nn(CCOc2ccccc2Cl)c(C)c1[N+](=O)[O-] | 1.7* | -1 | 0 | 3 | 4 | -0.008 | i
CCCCNC(=O)C1c2cc(OC)c(OC)cc2C(=O)N(C)C1c1cccs1 (stereo unspecified) | 3.6* | -7 | 0 | -7 | 9 | -0.059 | i
